Screens deposited in PubChem by Broad Institute.
PGC1a Ac signal = raises PGC1a acetylation signal in U2OS cells. actives 0.21% (n = 350,000). AID 651723. U2OS PGC1a acetylation AlphaScreen, overnight. activation, % at 15.6 µM;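 active means every replicate reaching activation of at least 50%, whatever the mean replicate activation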;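 further: hits raise the AlphaScreen acetylation signal above neutral controls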
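Test system: U2OS cells expressing flag-PGC1a plus GCN5; Amount: 7000 U2OS cells per well; Compound: single test concentration per compound; Incubation: compound overnight at 37 °C, each detection step 1 h RT; Signal: AlphaScreen lysate read.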
Numbers stand for hits; – = inactive. Only a sample is shown.

SMILES	PGC1a Ac signal
CCCOc1ccc(/C=C/C(=O)O)cc1OC	–
CCOc1ccc(NC(=O)c2cccc3c2C(=O)N(CCOC)C3)cc1	93.9
CCN1CCN(c2nnc(-c3ccccc3)c3ccccc23)CC1	–
Cn1ncc2c(O/N=C(\N)c3ccc(C(C)(C)C)cc3)ncnc21	–
COc1cc(/C=C/c2cccc[n+]2C)ccc1OCC(=O)Nc1ccccc1	–
CC(=O)N1/C(=C/c2ccc(N(C)C)cc2)C(=O)c2ccccc21	75
O=C1NC(=S)S/C1=C\C=C\c1ccc([N+](=O)[O-])o1	73
O=S1(=O)CC=C(CSC(=S)NC2CCS(=O)(=O)C2)C1 (centres undefined)	–
CC(=O)Nc1cccc(-c2ccnc3c2CC(C)(C(=O)Nc2ccc4c(c2)OCO4)O3)c1 (centres undefined)	69.8
S=c1[nH]nc(-c2ccco2)n1/N=C/C(Cl)=C/c1ccccc1	65.2
COc1ccc(S(=O)(=O)N[C@@H]2CC[C@H](CCNC(=O)c3ccccc3F)O[C@H]2CO)cc1	–
COc1ccc(OC)c(-n2c(-c3ccc(C)cc3)n[nH]c2=S)c1	69.8
COc1cccc(C(=O)/C=C/c2ccc(OCC#N)c(OC)c2)c1	183
O=C(Nc1ccc(Cl)c(Cl)c1)N[C@@H]1CC[C@H](CCn2cc(C3CC3)nn2)O[C@H]1CO	–
C[C@H]1CN([C@@H](C)CO)C(=O)Cc2cc(NC(=O)Nc3ccccc3)ccc2O[C@@H]1CN(C)Cc1ccccc1	–
c1ccc(N2CCN(c3ccccc3)C2c2ccncc2)cc1	–
CCN1CCN(Cc2ccc(NC(=O)c3ccc(C)c(NC(=O)c4cncc(-c5cccs5)c4)c3)cc2C(F)(F)F)CC1	–
COc1ccc(Nc2nc(N)c(C(=O)c3ccc(OC)cc3)s2)cc1	83
C[C@H]1CN([C@@H](C)CO)S(=O)(=O)c2ccc(-c3cncnc3)cc2O[C@H]1CN(C)C(=O)CN(C)C	–
O=C1Nc2cc(S(=O)(=O)N3CCCC3)ccc2N2CCCC12 (centres undefined)	95
CCn1c(=N)n(CC(=O)c2ccc(OC)c(OC)c2)c2ccccc21	–
CN(C)c1ncnc2c1ccn2C1OC(CO)C(O)C1O (centres undefined)	–
COC(=O)Nc1ccc(S(=O)(=O)N(CCO)CC(F)(F)C(F)F)cc1	62.0
O=C(NC1CCCCC1)C(c1ccc2ncccc2c1)N(Cc1ccc2c(c1)OCO2)C(=O)c1ccc2c(c1)OCCO2 (centres undefined)	–
COc1cc(C=C(C(C)=O)C(C)=O)ccc1O	–
SMILES	PGC1a Ac signal
COC(=O)c1ccc(OC)c(OC2CCCC2)c1	–
COc1ccc(NC(=O)N[C@@H]2CC[C@H](CCn3cc(-c4ccccc4F)nn3)O[C@H]2CO)cc1	–
CC1(C)CC(NC(=S)NC(=O)c2cc(Br)ccc2Cl)CC(C)(C)N1	225.6
O=C(C[C@H]1CC[C@@H](NS(=O)(=O)c2ccc(F)cc2)[C@H](CO)O1)N1CCN(c2ccccc2)CC1	–
COc1ccc(C#Cc2ccc([C@@H]3[C@H](CO)N4CCCCN(C(=O)Nc5ccccc5)C[C@@H]34)cc2)cc1	78
O=C(NCc1ccc2c(c1)OCO2)C1CCN(S(=O)(=O)c2cccs2)CC1	83
O=C(Nc1cccc(Cl)c1)Nc1ccc2c(c1)OCO2	–
O=C1C=CCCN1C(=O)/C=C/c1ccccc1Cl	–
COc1ccc(C2NC3=C(CCC3)C3(C#N)C(OC)(OC)N=C(N)C23C#N)cc1 (centres undefined)	–
O=C(Nc1ccc(OC(=O)c2ccccc2)c(-c2nc3ccccc3s2)c1)c1ccccc1	106
CC(C)(O)c1cc(=O)sc2nc3ccccc3n12	–
Cc1ccc2nc(C)cc(OCC(=O)O)c2c1	59
CC(C)[C@H](NC(=O)NCc1cccs1)C(=O)O	–
C[C@H](CO)N1C[C@H](C)[C@H](CN(C)C(=O)C2CCCCC2)Oc2cc(-c3ccccc3)ccc2S1(=O)=O	63
O=C(CCSc1nnc(-c2ccc(O)cc2)o1)N1CCOCC1	–
NS(=O)(=O)c1ccc(CCNC(=O)c2ccc3nc4ccc(Cl)cc4c(=O)n3c2)cc1	85
CSCC(O)Cn1[nH]c(=O)c2cc(Cl)c(Cl)cc2c1=O (centres undefined)	–
N#Cc1c(N)c(C(=O)c2ccccc2)n2ccccc12	–
CO[C@@H]1CN(C)C(=O)c2ccc(NC(C)=O)cc2OC[C@@H](C)N(C(=O)Cc2cccnc2)C[C@@H]1C	–
CC(C)CC#Cc1ccc([C@@H]2[C@H](CO)N3CCCCN(S(=O)(=O)Cc4ccccc4)C[C@@H]23)cc1	61
C[C@@H]1CN([C@@H](C)CO)C(=O)c2cc(C#CCN(C)C)cnc2O[C@H]1CN(C)Cc1ccc(F)cc1	–
Cc1noc(C)c1S(=O)(=O)N(C)C[C@H]1Oc2ccc(NC(=O)Nc3ccccc3)cc2CC(=O)N([C@H](C)CO)C[C@H]1C	–
N#Cc1cccc(C#N)c1NCC1CCCO1 (centres undefined)	–
NC1=C(Br)C(=O)c2ncccc2C1=O	–
COc1ccc(S(=O)(=O)N2CC[C@@H]3[C@H](CO)Nc4ccc(-c5ccccc5F)cc4[C@@H]32)cc1	50.7
SMILES	PGC1a Ac signal
COc1ccc(S(=O)(=O)N(C)C[C@@H]2Oc3ccc(NS(=O)(=O)c4cn(C)cn4)cc3C(=O)N([C@H](C)CO)C[C@@H]2C)cc1	–
COc1ccc(CCCNC(=O)C2(C)Cc3c(-c4ccc5c(c4)OCO5)ccnc3O2)cc1 (centres undefined)	53.8
O=S(=O)(c1ccc(N2CCC(c3ccc(Cl)cc3)=N2)cc1)N(CCO)CCO	–
CCCC(=O)C1=C(O)C(C(=O)OC)C(C)(C)CC1=Nc1ccc(OC)cc1 (centres undefined)	–
CC(=O)Nc1ccc(S(=O)(=O)N2CCN(c3ccccn3)CC2)cc1	–
CCCCNC(=O)C1CCN(Cc2ccccn2)CC1	–
COc1ccc(OC)c(C(=O)/C=C/c2ccccc2C(F)(F)F)c1	–
COc1ccccc1Nc1nc(NCCC(C)C)nc(N)c1[N+](=O)[O-]	–
CC(C)(C)c1ccc(OCC(=O)NNC(=O)Nc2ccccc2)cc1	–
CC(C)(C)c1ccc(NC(=O)N2CCN(c3ccc([N+](=O)[O-])cn3)CC2)cc1	191.5
C[C@@H]1CCCCO[C@H](CN(C)Cc2ccc(Cl)c(Cl)c2)[C@H](C)CN([C@@H](C)CO)C(=O)c2cc(NC(=O)Nc3ccc(F)cc3)ccc2O1	–
Cc1ccccc1NCC(=O)N/N=C/C(Br)=C/c1ccccc1	150
Cc1cccc(CC2CC(=O)N(C3CCCCC3)C2=O)c1 (centres undefined)	–
